Measured values published in ChEMBL document CHEMBL1144277, “Acyl sulfonamide anti-proliferatives. Part 2: activity of heterocyclic sulfonamide derivatives” (Bioorg Med Chem Lett, 2005).

How the values were obtained:
HCT-116 [1] = test: Zone of inhibition by the compound against HCT116 human tumor cells at dose of 200 ug/disk; type: functional
In short: (§1)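 HCT116 colon carcinoma cells in a soft-agar disk diffusion assay, giving a qualitative measure of cytotoxicity. The test agent is applied on a disk at the stated µg per disk. The zone of inhibition is read in zone units (200 units = 6.5 mm), and a zero zone means no inhibition.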

[2] = Zone of inhibition by the compound against Normal fibroblasts at dose of 190 ug/disk; Range 0-350; type: functional
In short: (§2)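 Soft-agar disk diffusion assay on L1210 leukemia cells or normal fibroblasts, with the agent applied on a disk at the stated µg per disk. The zone of inhibition is recorded in zone units (200 units = 6.5 mm), and a zero zone denotes no inhibition.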

L1210 [3] = test: Zone of inhibition by the compound against L1210 Cells at dose of 190 ug/disk; No inhibition; type: functional, Mus musculus; in short: as §2
HCT-116 [4] = test: Zone of inhibition by the compound against HCT116 human tumor cells at dose of 190 ug/disk; type: functional; in short: as §1
[5] = Inhibitory concentration against Vascular Endothelial Growth Factor dependent Human Umbilical Vascular Endothelial Cells (VEGF-HUVEC); type: functional
In short: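 Anti-proliferative IC50 measured in HUVEC whose growth depends on VEGF; reported values are means of at least three experiments.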

[6] = Zone of inhibition by the compound against Normal fibroblasts at dose of 210 ug/disk; Range 0-370; type: functional; in short: as §2
L1210 [7] = test: Zone of inhibition by the compound against L1210 Cells at dose of 210 ug/disk;; type: functional, Mus musculus; in short: as §2
HCT-116 [8] = test: Zone of inhibition by the compound against HCT116 human tumor cells at dose of 210 ug/disk; type: functional; in short: as §1
HCT-116 [9] = test: Zone of inhibition by the compound against HCT116 human tumor cells at dose of 115 ug/disk; type: functional; in short: as §1
[10] = Zone of inhibition by the compound against Normal fibroblasts at dose of 200 ug/disk; Range 0-400; type: functional; in short: as §2
L1210 [11] = test: Zone of inhibition by the compound against L1210 Cells at dose of 200 ug/disk; No inhibition; type: functional, Mus musculus; in short: as §2
[12] = Zone of inhibition by the compound against Normal fibroblasts at dose of 210 ug/disk; Range 0-400; type: functional; in short: as §2
L1210 [13] = test: Zone of inhibition by the compound against L1210 Cells at dose of 210 ug/disk; No inhibition; type: functional, Mus musculus; in short: as §2
L1210 [14] = test: Zone of inhibition by the compound against L1210 Cells at dose of 210 ug/disk; Range 0-60; type: functional, Mus musculus; in short: as §2
[15] = Zone of inhibition by the compound against Normal fibroblasts at dose of 210 ug/disk; Range 0-330; type: functional; in short: as §2
L1210 [16] = test: Zone of inhibition by the compound against L1210 Cells at dose of 200 ug/disk; Range 0-250; type: functional, Mus musculus; in short: as §2
[17] = Zone of inhibition by the compound against Normal fibroblasts at dose of 210 ug/disk; Range 0-270; type: functional; in short: as §2
L1210 [18] = test: Zone of inhibition by the compound against L1210 Cells at dose of 210 ug/disk; Range 200-270; type: functional, Mus musculus; in short: as §2
HCT-116 [19] = test: Zone of inhibition by the compound against HCT116 human tumor cells at dose of 210 ug/disk; Range 470-530; type: functional; in short: as §1

| SMILES | IC50 [5] [nM] | further results |
| --- | --- | --- |
| O=C(NS(=O)(=O)c1ccc(Cl)cc1)c1ccc(Cl)cc1Cl |  | Zone of inhibition (HCT-116 [1]): 660 zone of inhibition units |
| O=C(NS(=O)(=O)c1cccs1)c1ccc(Cl)cc1Cl | 540 | Zone of inhibition [2]: 350 zone of inhibition units; Zone of inhibition (L1210 [3]): 0 zone of inhibition units; Zone of inhibition (HCT-116 [4]): 490 zone of inhibition units |
| O=C(NS(=O)(=O)c1ccc2ccsc2c1)c1ccc(Cl)cc1Cl | 640 |  |
| O=C(NS(=O)(=O)c1cc(Br)c(Br)s1)c1ccc(Cl)cc1Cl | 220 |  |
| O=C(NS(=O)(=O)c1cc2ccccc2s1)c1ccc(Cl)cc1Cl | 960 | Zone of inhibition [6]: 370 zone of inhibition units; Zone of inhibition (L1210 [7]): 100 zone of inhibition units; Zone of inhibition (HCT-116 [8]): 500 zone of inhibition units |
| O=C(NS(=O)(=O)c1ccc(Cl)c(Cl)c1)c1ccc(Cl)cc1Cl |  | Zone of inhibition (HCT-116 [1]): 560 zone of inhibition units |
| CCc1nc(S(=O)(=O)NC(=O)c2ccc(Cl)cc2Cl)c[nH]1 | > 20000 |  |
| O=C(NS(=O)(=O)c1ccc2sccc2c1)c1ccc(Cl)cc1Cl | 620 |  |
| N#Cc1ccc(S(=O)(=O)NC(=O)c2ccc(Cl)cc2Cl)s1 | 3160 |  |
| O=C(NS(=O)(=O)c1ccccc1)c1ccc(Cl)cc1Cl |  | Zone of inhibition (HCT-116 [9]): 700 zone of inhibition units |
| O=C(NS(=O)(=O)c1ccc2c(c1)OCO2)c1ccc(Cl)cc1Cl | 480 | Zone of inhibition [10]: 400 zone of inhibition units; Zone of inhibition (HCT-116 [1]): 610 zone of inhibition units; Zone of inhibition (L1210 [11]): 0 zone of inhibition units |
| O=C(NS(=O)(=O)c1cccc2cc[nH]c12)c1ccc(Cl)cc1Cl | 3040 |  |
| CCc1ccc(S(=O)(=O)NC(=O)c2ccc(Cl)cc2Cl)s1 | 310 |  |
| O=C(NS(=O)(=O)c1ccc2c(c1)CCO2)c1ccc(Cl)cc1Cl | 430 | Zone of inhibition [12]: 400 zone of inhibition units; Zone of inhibition (HCT-116 [8]): 680 zone of inhibition units; Zone of inhibition (L1210 [13]): 0 zone of inhibition units |
| Cc1ccc(S(=O)(=O)NC(=O)c2ccc(Cl)cc2Cl)s1 | 600 |  |
| CN1CCc2ccc(S(=O)(=O)NC(=O)c3ccc(Cl)cc3Cl)cc21 | 1540 | Zone of inhibition (L1210 [14]): 60 zone of inhibition units; Zone of inhibition [15]: 330 zone of inhibition units; Zone of inhibition (HCT-116 [8]): 630 zone of inhibition units |
| O=C(NS(=O)(=O)c1cc2ccccc2o1)c1ccc(Cl)cc1Cl | 970 |  |
| COc1ccc(S(=O)(=O)NC(=O)c2ccc(Cl)cc2Cl)s1 | 680 |  |

| SMILES | IC50 [5] [nM] | further results |
| --- | --- | --- |
| COC(=O)c1ccc(S(=O)(=O)NC(=O)c2ccc(Cl)cc2Cl)s1 | 1390 |  |
| O=C(NS(=O)(=O)c1cnc(Cl)s1)c1ccc(Cl)cc1Cl | 1090 |  |
| COc1ncc(S(=O)(=O)NC(=O)c2ccc(Cl)cc2Cl)s1 | 540 |  |
| O=C(NS(=O)(=O)c1ccc2c(c1)OCCO2)c1ccc(Cl)cc1Cl | 400 | Zone of inhibition [10]: 400 zone of inhibition units; Zone of inhibition (L1210 [16]): 250 zone of inhibition units; Zone of inhibition (HCT-116 [1]): 580 zone of inhibition units |
| O=C(NS(=O)(=O)c1ccc(Cl)s1)c1ccc(Cl)cc1Cl | 360 |  |
| O=C(NS(=O)(=O)c1cccc2sccc12)c1ccc(Cl)cc1Cl | 3300 |  |
| O=C(NS(=O)(=O)c1ccc2ccoc2c1)c1ccc(Cl)cc1Cl | 590 |  |
| CCc1ncc(S(=O)(=O)NC(=O)c2ccc(Cl)cc2Cl)s1 | 600 |  |
| O=C(NS(=O)(=O)c1cc(Cl)c(Br)s1)c1ccc(Cl)cc1Cl | 760 |  |
| O=C(NS(=O)(=O)c1cc(Br)cs1)c1ccc(Cl)cc1Cl | 600 |  |
| O=C(NS(=O)(=O)c1ccc2ccccc2c1)c1ccc(Cl)cc1Cl | 800 | Zone of inhibition [17]: 270 zone of inhibition units; Zone of inhibition (L1210 [18]): 270 zone of inhibition units; Zone of inhibition (HCT-116 [19]): 530 zone of inhibition units |
| O=C(NS(=O)(=O)c1ccsc1)c1ccc(Cl)cc1Cl | 1270 |  |
| O=C(NS(=O)(=O)c1cccc2ccoc12)c1ccc(Cl)cc1Cl | 5210 |  |
| Cc1csc(S(=O)(=O)NC(=O)c2ccc(Cl)cc2Cl)c1 | 700 |  |
| Cc1ncc(S(=O)(=O)NC(=O)c2ccc(Cl)cc2Cl)s1 | 1180 |  |
| O=C(NS(=O)(=O)c1cccc2ccsc12)c1ccc(Cl)cc1Cl | 4160 |  |
| O=C(NS(=O)(=O)c1ccc2cc[nH]c2c1)c1ccc(Cl)cc1Cl | 1870 |  |
| O=C(NS(=O)(=O)c1cc(Cl)cs1)c1ccc(Cl)cc1Cl | 390 |  |
